Source: PubChem
In the library only some 4.2% were active in any assay of this set; here they are far more common.
PfM18AAP inh: PfM18AAP inhibitors, malaria aminopeptidase, primary screen, biochemical, QFRET, recombinant enzyme | M18 aspartyl aminopeptidase (Plasmodium falciparum 3D7) | H-Glu-NHMec fluorogenic cleavage | AID 1822, 2009 | inhibition, % at 7.35 µM | 290,000 tested, 1.2% active;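 active = inhibition above the campaign mean inhibition over all tested compounds plus 3 SD, cut at about 28% in these data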;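 note: 0% = plate median of test compound wells and 100% = 2 mM ZnCl2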
AHR act: AHR activators, primary screen, cell-based, luminescence, luciferase reporter, human. AID 2796, 2010. AHR-responsive luciferase reporter cells. Aryl hydrocarbon receptor (Homo sapiens), P35869. 320,000 tested, 2.5% active. activation, % at 5 µM; in the data active = activation above about 47%;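 note: 0% = vehicle wells and 100% = reference agonist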
SENP1 inh: human SENP1 catalytic domain inhibitors, primary screen, biochemical, FRET, uHTS | 360,000 tested, 0.21% active | inhibition, % at 10 µM | recombinant SENP1 catalytic domain, CyPet-SUMO1-YPet FRET cleavage | Sentrin-specific protease 1 (Homo sapiens), Q9P0U3;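 active = inhibition at least 30% at 10 µM, raw YFP signal under a set limit, fluorescence ratio 0.5 to 1.5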;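 note: 0% = enzyme with DMSO and 100% = no enzyme wells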
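Test system: recombinant human SENP1 catalytic domain, His6-tagged / Medium: pH 8 Tris buffer with EDTA, NaCl, BME, BSA, NP40, catalase / Also added: SUMO1 FRET substrate flanked by Cypet and Ypet, 25 nM / Times: 50 min reaction at room temperature / Signal: FRET, CFP and YFP emission / Control set: no-enzyme low control and enzyme-plus-DMSO high control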
GAA850 FXN act: FXN promoter activators, primary screen, cell-based, luciferase luminescence, HEK293 lucGAA850; activation, % at 6 µM; 360,000 tested, 0.56% active; HEK293 lucGAA850 FXN promoter luciferase reporter, 24 h; percent of 10 µM SAHA response; AID 540364, 2011;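 active = activation above the average of all compounds screened plus 3 SD, cutoff fixed separately per campaign, cut at about 7.5% in these data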;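 note: 0% = DMSO wells and 100% = 10 µM SAHA wells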
HDAC3 inh: HDAC3 deacetylase inhibitors, primary screen, biochemical, fluorescence, cell-free homogeneous | Histone deacetylase 3 (Homo sapiens), O15379 | recombinant HDAC3, fluorogenic peptide/trypsin coupled | inhibition, % at 8.3 µM | 320,000 tested, 0.15% active; in the data active = inhibition above about 26%, passing the limit was not always enough
Target sequence (O15379 whole entry, looked up): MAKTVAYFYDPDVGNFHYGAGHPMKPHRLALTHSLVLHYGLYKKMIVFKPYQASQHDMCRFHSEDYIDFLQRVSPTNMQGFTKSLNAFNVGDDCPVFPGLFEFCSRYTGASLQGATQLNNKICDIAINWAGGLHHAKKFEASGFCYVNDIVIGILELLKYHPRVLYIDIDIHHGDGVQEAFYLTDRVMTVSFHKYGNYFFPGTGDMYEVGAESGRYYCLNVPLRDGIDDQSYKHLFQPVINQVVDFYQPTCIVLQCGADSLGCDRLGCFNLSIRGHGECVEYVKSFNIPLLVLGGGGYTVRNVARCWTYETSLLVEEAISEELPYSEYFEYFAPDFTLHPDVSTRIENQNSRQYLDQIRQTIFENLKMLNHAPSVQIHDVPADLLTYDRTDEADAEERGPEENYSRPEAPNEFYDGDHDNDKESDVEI
CTSL1 counter: Fasciola hepatica cathepsin L1 inhibitors, primary screen, counter-screen for PFM18AAP inhibitor project, biochemical, QFRET, fluorogenic peptide substrate; recombinant F. hepatica cathepsin L1, Z-Leu-Arg-MCA fluorescence; inhibition, % at 5.96 µM; 300,000 tested, 0.49% active;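 active = inhibition above the mean of all tested compounds plus 3 SD, set per screening campaign, cut at about 17% in these data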;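 note: 0% = plate median of test compound wells and 100% = 1 µM Z-Phe-Ala-diazomethylketone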
* = called active by the depositor.

For C=CCNc1nc(-c2ccc(Cl)cc2)cs1 the results were PfM18AAP inh -3, AHR act -2, SENP1 inh 3, GAA850 FXN act 4, HDAC3 inh 0 and CTSL1 counter 25*.
For Cc1cc(=O)c2ccccc2n1CC(=O)NCc1ccccc1 the results were PfM18AAP inh 1, AHR act 8, SENP1 inh 1, GAA850 FXN act -4, HDAC3 inh 0 and CTSL1 counter 3.
Screening CC(C)N(C(=O)Nc1ccc2nsnc2c1)C(C)C returned PfM18AAP inh 16, AHR act 14, HDAC3 inh -5 and CTSL1 counter 114*.
For O=C(NCC1CC1)C1Cc2c(-c3ccc4c(c3)OCO4)ccnc2O1 (stereo unspecified) the results were SENP1 inh -2 and GAA850 FXN act 0.
For COc1ccccc1N1C(=O)C(Cl)=C(Nc2ccccc2O)C1=O the results were PfM18AAP inh 15, SENP1 inh 46* and GAA850 FXN act 3.
Screening CCOC(=O)c1c(C)n(C)c2ccc(OC)c([N+](=O)[O-])c12 returned PfM18AAP inh -4, AHR act 55*, SENP1 inh 3, GAA850 FXN act 3, HDAC3 inh -5 and CTSL1 counter 1.
Screening Nc1ncc(N=Nc2cc(C(=O)O)ccc2Cl)s1 returned PfM18AAP inh 29*, AHR act 2, SENP1 inh 0, GAA850 FXN act -1 and CTSL1 counter 6.
`CCOc1ccc(N(C)S(=O)(=O)c2ccc(-c3ccc(=O)[nH]n3)s2)cc1` gave PfM18AAP inh 4, AHR act 6, SENP1 inh 2, GAA850 FXN act 2, HDAC3 inh 0 and CTSL1 counter 40*.
Cc1nc2sc(C(c3ccco3)N3CCc4ccccc4C3)c(O)n2n1 (stereo unspecified) was read as PfM18AAP inh 2, AHR act 51*, SENP1 inh -5, GAA850 FXN act 3, HDAC3 inh 6 and CTSL1 counter 0.
Screening O=C(NC(=S)Nc1ccc([N+](=O)[O-])cc1O)C1CCCCC1 returned PfM18AAP inh 19, AHR act 29, SENP1 inh 4, GAA850 FXN act 4, HDAC3 inh 2 and CTSL1 counter 3.
For COc1ccc(CCNC(=O)C(=O)NCCC2CCCCN2S(=O)(=O)c2ccccc2)cc1 (stereo unspecified) the results were AHR act 0, SENP1 inh 4, GAA850 FXN act 0 and CTSL1 counter 1.
Cn1cc(/C=N/NC(=O)c2ccccc2O)c2ccccc21 was read as PfM18AAP inh 6, AHR act 38, SENP1 inh -1, GAA850 FXN act 4, HDAC3 inh -3 and CTSL1 counter 2.
CC(C)NC(=O)C1(C)CN(S(C)(=O)=O)CC(=O)N1CCCn1ccnc1 (stereo unspecified) was read as SENP1 inh -6.
O=C(NC1CCCCC1)c1ccc2c(c1)OCCO2 was read as PfM18AAP inh -6, AHR act 12, SENP1 inh -1, GAA850 FXN act 1, HDAC3 inh 2 and CTSL1 counter 4.
`O=C(Oc1cccc2c(O)cccc12)c1ccccc1Cl` gave SENP1 inh -4 and GAA850 FXN act 1.
